Screens (PubChem)
Most compounds without a hit are left out; they make up all but 1.6% or so of the library.
PPC-1+TRAIL kill: compounds killing PPC-1 cancer cells with TRAIL present (potentiator screen, no TRAIL-free arm) | 220,000 tested, 0.41% active | PPC-1 cells + TRAIL, ATPLite viability luminescence | cell killing (% activity), % at 4 µM or 5 µM;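 active = cell killing above 50% in the first pass at 4 µM, then a duplicate retest at 5 µM averaging 50% or more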;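 also: plate controls were cells with TRAIL plus DMSO for no effect and medium-only wells lacking cells for full effect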
FLuc stim CS: affects firefly luciferase, flagging false hits in luciferase stimulation screens; P08659; ATPlite luciferase biochemical, luminescence, 10 min; 0 = ATP-free wells, 1 = DMSO control; activation factor at 10 µM; 200,000 tested, under 10 active;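 active = luciferase activation factor, scaled between plate controls, of at least 2 with compound at 10 µM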
Target sequence (P08659 whole entry, looked up): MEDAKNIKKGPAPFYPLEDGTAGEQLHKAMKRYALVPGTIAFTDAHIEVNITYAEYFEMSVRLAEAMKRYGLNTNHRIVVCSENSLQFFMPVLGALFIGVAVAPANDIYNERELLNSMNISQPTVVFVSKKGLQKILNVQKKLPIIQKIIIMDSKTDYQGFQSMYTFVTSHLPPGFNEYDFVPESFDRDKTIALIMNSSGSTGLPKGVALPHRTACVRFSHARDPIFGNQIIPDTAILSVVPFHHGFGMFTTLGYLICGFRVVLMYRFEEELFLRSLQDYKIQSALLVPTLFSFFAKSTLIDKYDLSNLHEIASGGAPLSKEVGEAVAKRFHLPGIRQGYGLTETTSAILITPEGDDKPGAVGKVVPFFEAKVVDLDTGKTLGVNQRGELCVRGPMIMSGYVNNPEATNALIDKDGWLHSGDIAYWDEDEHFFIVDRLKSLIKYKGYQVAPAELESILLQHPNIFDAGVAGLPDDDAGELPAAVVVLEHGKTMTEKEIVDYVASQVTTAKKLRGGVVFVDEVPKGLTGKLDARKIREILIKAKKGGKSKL
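Assay system: Luciferase/luciferin detection reagent, cell-free biochemical luciferase assay / Read-out: luciferase activation / Benchmarks: No-ATP low control, compound-free enzyme-plus-ATP high control / Medium: PBS buffer for ATP / Detection: luminescence measurement of luciferase light output / Schedule: 10 min at ambient temperature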
FLuc inhib CS: counter-screen for luciferase assay inhibitors: firefly luciferase inhibition. P08659. ATPLite firefly luciferase biochemical luminescence, 10 min. inhibition, % at 10 µM. 200,000 tested, 1.5% active. AID 1006;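 active = inhibition above about 50% when tested at 10 µM, limit read from the data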
TRAIL sens C8: caspase-8 TRAIL sensitization; NB7+C8 cells + TRAIL, ATPlite viability luminescence; inhibition (viability loss, TRAIL sensitization), % at 10 µM; 360,000 tested, 1% active; AID 624354;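 active = compounds causing at least 50% loss of cell viability in the single-dose screen, relative to plate controls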
Active calls of the source: *.

`Cc1nn(C)cc1/C=C/C(=O)c1ccc(O)cc1` gave PPC-1+TRAIL kill 14, FLuc stim CS 0.4, FLuc inhib CS 57* and TRAIL sens C8 34.
`Cc1nc(/C(N)=N/OC(=O)c2c(-c3ccccc3Cl)noc2C)cs1` gave PPC-1+TRAIL kill -3 and TRAIL sens C8 -11.
`NC(=O)N/N=C/c1sc(N2CCCCC2)nc1-c1cccs1` gave TRAIL sens C8 15.
O=C(N/N=C/C(Cl)=C/c1ccccc1)c1cnccn1 was read as PPC-1+TRAIL kill 16, FLuc stim CS 0.4, FLuc inhib CS 56* and TRAIL sens C8 21.
`COc1ccc(/C=C2\Oc3ccccc3C2=O)cc1` gave TRAIL sens C8 72*.
`Cc1ccc(-n2c(C)cc(C(=O)COC(=O)C3=NNC(=O)CC3)c2C)cc1` gave PPC-1+TRAIL kill -36, FLuc stim CS 0.9, FLuc inhib CS 8 and TRAIL sens C8 2.
For O=C1NC(=S)S/C1=C/c1ccc(N2CCOCC2)o1 the results were PPC-1+TRAIL kill 25, FLuc stim CS 0.4, FLuc inhib CS 64* and TRAIL sens C8 17.
For c1ccc(-c2nnc(CN3CCC4(CC3)OCCO4)o2)cc1 the results were PPC-1+TRAIL kill 12, FLuc stim CS 1, FLuc inhib CS -4 and TRAIL sens C8 6.
Cc1cnc(NC(=O)c2ccc3c(c2)OCCO3)s1 was read as TRAIL sens C8 94*.
For CC(=O)Nc1ccc2c(c1)ncn2-c1ccc(C)cc1 the results were PPC-1+TRAIL kill 15, FLuc stim CS 0.5, FLuc inhib CS 53* and TRAIL sens C8 5.
Screening COc1cc2c(cc1OC)CN(C(=O)CSc1n[nH]c(N)n1)CC2 returned PPC-1+TRAIL kill 24, FLuc stim CS 1.1, FLuc inhib CS -5 and TRAIL sens C8 -16.
Cc1c(Cl)cccc1Nc1nc(N)nc(CSCCO)n1 was read as PPC-1+TRAIL kill -22, FLuc stim CS 1, FLuc inhib CS -1 and TRAIL sens C8 -13.
`Cc1cccc(NS(=O)(=O)c2coc(C(N)=O)c2)c1C` gave TRAIL sens C8 -7.
For COCc1nn2c(N)c(C#N)cnc2c1-c1ccccc1 the results were PPC-1+TRAIL kill 3, FLuc stim CS 0.9, FLuc inhib CS 10 and TRAIL sens C8 -4.
`COc1ccccc1C(CNc1ccc(S(=O)(=O)N2CCCC2)cc1[N+](=O)[O-])N(C)C` (configuration not stated) gave TRAIL sens C8 65*.
For COc1cc(C=C(c2nc3ccccc3s2)c2nc3ccccc3s2)cc(OC)c1O the results were PPC-1+TRAIL kill 12, FLuc stim CS 1, FLuc inhib CS 2 and TRAIL sens C8 -9.
`O=C(Nc1ccc(Cl)cc1)C1=Cc2cc(Cl)ccc2OC1` gave PPC-1+TRAIL kill -2, FLuc stim CS 1, FLuc inhib CS -3 and TRAIL sens C8 -8.
`CCN(c1ccccc1)S(=O)(=O)c1ccc(OC)c(NC(=O)c2cc(F)c(F)c(F)c2F)c1` gave TRAIL sens C8 56*.
`COc1cc(SC)ccc1C(=O)Nc1ncc(Cl)cc1Cl` gave PPC-1+TRAIL kill 40, FLuc stim CS 0.7, FLuc inhib CS 27 and TRAIL sens C8 21.
Screening O=C(Nc1cccc(-c2ccc(N3CCOCC3)nn2)c1)c1ccc(F)cc1F returned TRAIL sens C8 51*.
For COc1cccc(-n2c(Cn3nc(C(F)F)cc3C(F)F)n[nH]c2=S)c1 the results were PPC-1+TRAIL kill 4, FLuc stim CS 1, FLuc inhib CS -1 and TRAIL sens C8 0.
CC(C)Oc1ccc(CN2CCC2(C)C(=O)Nc2ccc(Cl)c(Cl)c2)cc1 (configuration not stated) was read as TRAIL sens C8 16.
`Cc1ccc(OCC(=O)Nc2ccc(S(=O)(=O)Nc3ccccn3)cc2)cc1C` gave PPC-1+TRAIL kill 10, FLuc stim CS 1, FLuc inhib CS -2 and TRAIL sens C8 4.
`O=C(CNC(=O)c1ccccc1F)N/N=C/c1cc(Br)ccc1OC(=O)/C=C/c1ccco1` gave PPC-1+TRAIL kill 28, FLuc stim CS 1, FLuc inhib CS -3 and TRAIL sens C8 53*.
O=C(/C=C/Nc1ccc(F)cc1Br)c1ccccc1 was read as PPC-1+TRAIL kill 85*, FLuc stim CS 0, FLuc inhib CS 96* and TRAIL sens C8 95*.
For CN(C)C(CNC(=O)CCNC(=O)c1ccccc1Cl)c1ccco1 (configuration not stated) the results were TRAIL sens C8 -3.
Screening CN(C)c1ccc(C=c2c3cc([N+](=O)[O-])ccc3n3c2cc(-c2ccccc2)[n+]3C)cc1 returned TRAIL sens C8 76*.
Screening Cc1ccnc(NC(=O)CNC(=O)c2sc3ccccc3c2Cl)c1 returned TRAIL sens C8 -1.
O=c1c(Cc2ccc(F)cc2)c(O)ccn1Cc1ccco1 was read as PPC-1+TRAIL kill -2, FLuc stim CS 1.1, FLuc inhib CS -10 and TRAIL sens C8 -6.
For CCc1ccc(-c2nc(NC(=S)NC(=O)c3cccs3)sc2C)cc1 the results were PPC-1+TRAIL kill 5, FLuc stim CS 1, FLuc inhib CS -5 and TRAIL sens C8 -34.
For CCc1nc2ccccc2c(C(=O)OCC(=O)Nc2cccc(S(=O)(=O)N3CCOCC3)c2)c1C the results were PPC-1+TRAIL kill -2, FLuc stim CS 1, FLuc inhib CS -4 and TRAIL sens C8 50*.
Screening CN(Cc1nc2ccccc2c(=O)[nH]1)C(=O)c1cccc(S(=O)(=O)N2CCCC2)c1 returned TRAIL sens C8 1.
Clc1cccc(CSc2nc3ccncc3[nH]2)c1 was read as PPC-1+TRAIL kill 28, FLuc stim CS 0.2, FLuc inhib CS 75* and TRAIL sens C8 41.
For Cc1cc(C(=O)N/N=C/c2ccc3c(c2)OCO3)c(C)o1 the results were PPC-1+TRAIL kill 34, FLuc stim CS 0.4, FLuc inhib CS 64* and TRAIL sens C8 32.
`O=C(NCc1ccccc1Br)c1cccc2c1C(=O)c1ccc(-c3ccc(OC(F)(F)F)cc3)cc1S2(=O)=O` gave TRAIL sens C8 54*.
For COc1ccccc1Nc1nc(N)nc(CCl)n1 the results were PPC-1+TRAIL kill 26 and TRAIL sens C8 92*.
Screening CN(C)c1ccc(C(=O)c2ccccc2)cc1 returned PPC-1+TRAIL kill 18, FLuc stim CS 0.8, FLuc inhib CS 21 and TRAIL sens C8 5.
`CSc1ccc(/C=c2\s/c(=C\C(=O)C(C)(C)C)n(CC(=O)NCCC3=CCCCC3)c2=O)cc1` gave PPC-1+TRAIL kill 10, FLuc stim CS 1.1, FLuc inhib CS -6 and TRAIL sens C8 -9.
For Cc1ccccc1/C=C1\CCCc2ccccc2C1=O the results were PPC-1+TRAIL kill 30, FLuc stim CS 0.4, FLuc inhib CS 61* and TRAIL sens C8 24.
Screening Cc1ccc(C)c(/C(O)=C2\C(=O)C(=O)N(CCCN3CCOCC3)C2c2cccnc2)c1 (configuration not stated) returned PPC-1+TRAIL kill 0, FLuc stim CS 1.1, FLuc inhib CS -8 and TRAIL sens C8 -22.
`Cc1cc(C)c2nc(NCCCNC(=S)NCCCN(C)C)c(C#N)cc2c1` gave PPC-1+TRAIL kill 21, FLuc stim CS 1.1, FLuc inhib CS -7 and TRAIL sens C8 -1.
O=C(Nc1ccc(Cl)c(Cl)c1)c1ccc2c(c1)OCO2 was read as TRAIL sens C8 16.
